Measured values published in ChEMBL document CHEMBL4396876, “Antisulfatase, Osteogenic, and Anticancer Activities of Steroid Sulfatase Inhibitor EO-33 in Mice” (J Med Chem, 2019).

How the values were obtained:
[1] = Plasma concentration in Balb/c mouse at 30 mg/kg, po administered via gavage as single dose using MC/EtOH formulation measured after 3 hrs by LC-MS/MS analysis; format: ADME, organism-based
In short: (§1)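 Female Balb/c mice, fasted 8 h with free water, given a single dose in 0.1 mL vehicle: EO-33 dissolved in EtOH, then aqueous 0.4% methylcellulose added to a final 8% EtOH. Sacrificed under isoflurane at 1, 3, 7, 12 and 24 h (2–3 mice/group). Cardiac blood collected into K-EDTA and plasma stored at −80 °C. LC-MS/MS on 100 µL plasma. AUC0-24h taken from the five time points.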

[2] = Plasma concentration in Balb/c mouse at 30 mg/kg, sc administered as single dose using PG/DMSO formulation measured after 7 hrs by LC-MS/MS analysis; format: ADME, organism-based
In short: (§2)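 Female Balb/c mice, fasted 8 h, given a single dose in 0.1 mL of PG or sunflower oil holding a final 8% DMSO. Sacrificed under isoflurane at 7 h (2–3 mice/group). Cardiac blood collected into K-EDTA and plasma analysed by LC-MS/MS.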

[3] = Plasma concentration in Balb/c mouse at 30 mg/kg, po administered via gavage as single dose using SO/DMSO formulation measured after 7 hrs by LC-MS/MS analysis; format: ADME, organism-based; in short: as §2
[4] = AUC (0 to 24 hrs) in Balb/c mouse at 30 mg/kg, sc administered as single dose using MC/EtOH formulation by LC-MS/MS analysis; format: ADME, organism-based; design: dose 30 mg/kg, time < 24 hr, route subcutaneous; conditions: in vivo; in short: as §1
[5] = Toxicity in nu/nu Br athymic mouse xenografted with human […]-stimulated MCF7 cells assessed as effect on liver weight at 30 mg/kg, sc administered 6 days per week […] using MC/EtOH formulation measured 3 hrs post-last dose; format: organism-based; conditions: in vivo
In short: (§3)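 MCF-7 cells (grown in DME-F12 with 5% FBS and 1 nM estradiol) inoculated SC at 4.1 x 10^6 cells in 30% Matrigel into both flanks of bilaterally ovariectomized nude mice, three days after surgery; E2S 50 µg/mouse SC three times weekly. Test agent SC 6 days/week in 0.1 mL MC:EtOH (92:8) for 28 days; vehicle-only controls. Mice weighed and killed 3 h after last dose; livers removed.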

[6] = Plasma concentration in Balb/c mouse at 10 mg/kg, sc administered as single dose using MC/EtOH formulation measured after 24 hrs by LC-MS/MS analysis; format: ADME, organism-based; in short: as §1
[7] = Plasma concentration in Balb/c mouse at 10 mg/kg, sc administered as single dose using MC/EtOH formulation measured after 7 hrs by LC-MS/MS analysis; format: ADME, organism-based; in short: as §1
[8] = AUC (0 to 24 hrs) in Balb/c mouse at 30 mg/kg, po administered via gavage as single dose using MC/EtOH formulation by LC-MS/MS analysis; format: ADME, organism-based; design: time < 24 hr, dose 30 mg/kg, route oral; conditions: in vivo; in short: as §1
[9] = AUC (0 to 24 hrs) in Balb/c mouse assessed as (4-(((furan-2-ylmethyl)((5-methylthiophen-2-yl)methyl)amino)methyl)phenyl)(7-hydroxy-3,4-dihydroisoquinolin-2(1H)-yl)methanone level at 30 mg/kg, sc administered as single dose using MC/EtOH formulation by LC-MS/MS analysis; format: ADME, organism-based; design: time < 24 hr, dose 30 mg/kg, route subcutaneous; conditions: in vivo
Mus musculus [10] = experiment: Anti-estrogenic activity in ovariectomized Balb/c mouse assessed as reversal of E1-induced estrogenic effect at 30 mg/kg, sc administered once daily starting from day 2 to day 10 using MC/EtOH formulation and E1 addition on day 5 to 10 measured on day 11; format: organism-based; conditions: in vivo
In short: (§4)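 Female Balb/c mice (15–20 g) ovariectomized under isoflurane, 5/group. Inhibitor given SC in 0.1 mL MC:EtOH (92:8) on days 2–10. E1S (2 µg/mouse, BID) or E1 (0.06 µg/mouse, ID) given SC on days 5–10. Vehicle controls included. Uterus dissected and weighed on day 11. Means ± SEM.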

[11] = Plasma concentration in Balb/c mouse at 10 mg/kg, sc administered as single dose using MC/EtOH formulation measured after 12 hrs by LC-MS/MS analysis; format: ADME, organism-based; in short: as §1
Mus musculus [12] = experiment: (§5) In vivo inhibition of STS in ovariectomized Balb/c mouse assessed as reduction in E1S-stimulated uterus weight at 30 mg/kg, sc administered twice daily starting from day 2 to day 10 using MC/EtOH formulation and E1S addition on day 5 to 10 measured on day 11 relative to control; format: functional; in short: as §4
[13] = Toxicity in nu/nu Br athymic mouse xenografted with human […] MCF7 cells assessed as effect on body weight at 30 mg/kg, sc administered 6 days per week for […] using MC/EtOH formulation measured 3 hrs post-last dose; format: organism-based; conditions: in vivo; in short: as §3
[14] = Plasma concentration in Balb/c mouse at 30 mg/kg, po administered via gavage as single dose using MC/EtOH formulation measured after 7 hrs by LC-MS/MS analysis; format: ADME, organism-based; in short: as §1
Mus musculus [15] = experiment: as §5, with “Ex” for “In”, “mouse liver homogenates” for “mouse”, “transformation of [3H]-E1S into [3H]-E1” for “E1S-stimulated uterus weight”, “11 by liquid scintillation counting method” for “11”; format: functional
In short: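 Livers collected on day 11 from the OVX Balb/c uterotrophic protocol and homogenized in cold pH 7.4 phosphate buffer with protease inhibitors. 2000 g supernatant, 100 or 500 µg protein, incubated with [3H]-E1S/E1S (final 1 µM) in PBS for 2 h at 37 °C. Xylene extraction, then scintillation counting of both phases. Result given as % E1 formed. Triplicate.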

[16] = AUC (0 to 24 hrs) in Balb/c mouse at 10 mg/kg, sc administered as single dose using MC/EtOH formulation by LC-MS/MS analysis; format: ADME, organism-based; design: dose 10 mg/kg, time < 24 hr, route subcutaneous; conditions: in vivo; in short: as §1
[17] = Toxicity in ovariectomized-induced C57BL/6 mouse model of osteoporosis assessed as effect on body weight at 30 mg/kg, sc administered 6 days per week for 70 days using MC/EtOH formulation measured post last dose; format: organism-based; conditions: in vivo
In short: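 Female C57BL/6 mice, 63-70 days old, ovariectomized under isoflurane (sham-operated controls), randomized by weight into groups of 8. Treated SC in 0.1 mL MC:EtOH (92:8) over 70 days; sham and OVX controls received vehicle alone. Mice weighed at the end of the protocol before necropsy.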

[18] = AUC (0 to 24 hrs) in Balb/c mouse assessed as (4-(((furan-2-ylmethyl)((5-methylthiophen-2-yl)methyl)amino)methyl)phenyl)(7-hydroxy-3,4-dihydroisoquinolin-2(1H)-yl)methanone level at 30 mg/kg, po administered via gavage as single dose using MC/EtOH formulation by LC-MS/MS analysis; format: ADME, organism-based; design: dose 30 mg/kg, time < 24 hr, route oral; conditions: in vivo
[19] = Plasma concentration in Balb/c mouse at 30 mg/kg, po administered via gavage as single dose using MC/EtOH formulation measured at 1 hr by LC-MS/MS analysis; format: ADME, organism-based; in short: as §1
Mus musculus [20] = experiment: In vivo inhibition of STS in sc-dosed ovariectomized Balb/c mouse assessed as reduction in E1S-stimulated uterus weight administered twice daily starting from day 2 to day 10 using MC/EtOH formulation and E1S addition on day 5 to 10 measured on day 11; format: functional, organism-based; in short: as §4
[21] = Hepatotoxicity in ovariectomized-induced C57BL/6 mouse model of osteoporosis assessed as effect on liver weight at 30 mg/kg, sc administered 6 days per week for 70 days using MC/EtOH formulation measured post last dose by necropsy analysis; format: toxicity, organism-based; conditions: in vivo

Cc1ccc(CN(Cc2ccc(C(=O)N3CCc4ccc(OS(N)(=O)=O)cc4C3)cc2)Cc2ccco2)s1
concentration at 3 h [1]: 19 ng/mL
concentration at 7 h [2]: 381 ng/mL
concentration at 7 h [3]: 49 ng/mL
AUC(0-t) at 24 h [4]: 13500 ng·h/mL
Activity [5]: Non-Toxic
concentration at 24 h [6]: 2 ng/mL
concentration at 7 h [7]: 15 ng/mL
AUC(0-t) at 24 h [8]: 878 ng·h/mL
AUC [9]: 269 ng·h/mL
Activity (Mus musculus [10]): Non-Toxic
concentration at 12 h [11]: 4 ng/mL
inhibition in vivo at 30 mg/kg (Mus musculus [12]): 69%
Activity [13]: Non-Toxic
concentration at 7 h [14]: 75 ng/mL
inhibition in vivo at 30 mg/kg (Mus musculus [15]): 81%
AUC(0-t) at 24 h [16]: 5200 ng·h/mL
Activity [17]: Non-Toxic
AUC [18]: 10 ng·h/mL
concentration at 1 h [19]: 308 ng/mL
inhibition (Mus musculus [20]): Dose-dependent effect
Activity [21]: Non-Toxic
